The source made the active and inactive calls. No cut-off for these calls is given here.
Assays:
[1] = tested on: A549/CDDP; experiment: Induction of apoptosis in human A549/CDDP cells assessed as increase in cleaved PARP level at 0.6 to 1.2 uM after 24 hrs by Western blot method; type: functional, cell-based
How it was run: (§1)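 Cells were plated at 1 × 10^6/well overnight, then treated 24 h with vehicle DMSO (0.1%, v/v) or compound (A549, 2.1 or 4.2 µM; A549/DDP, 0.6 or 1.2 µM). Lysis was at 4 °C. Lysates were run on SDS-PAGE (7.5% gel, 20 µg/lane) and immunoblotted with ECL detection; phospho-Akt Ser473 and phospho-ERK Thr202/Tyr204 were probed. Bands were normalized to GAPDH (TrxR, Trx) or β-actin. Three independent experiments were run.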

[2] = tested on: A549/CDDP; experiment: Induction of apoptosis in human A549/CDDP cells assessed as increase in Bax expression at 0.6 to 1.2 uM after 24 hrs by Western blot method; type: functional, cell-based; how it was run: as §1
[3] = tested on: A549; experiment: Induction of apoptosis in human A549 cells assessed as increase in cleaved caspase 3 level at 2.1 to 4.2 uM after 24 hrs by Western blot method; type: functional, cell-based; how it was run: as §1
[4] = Acute toxicity in ICR mouse assessed as survival at 450 mg/kg, ip measured on day 14; type: organism-based; conditions: in vivo
How it was run: (§2)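 Male and female ICR mice (7 weeks), randomized, 10 per group, given one intraperitoneal dose at 200, 250, 300, 350, 400 or 450 mg/kg. Animals were watched for abnormal behaviour and deaths up to two weeks. Deaths were tallied at 1 h, 4 h, day 3 and days 4-14, with survival on day 14. LD50 was calculated with 95% confidence limits.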

[5] = Toxicity in BALB/c nude mouse xenografted with human A549/CDDP cells assessed as body weight at 20 mg/kg, ip administered daily for 15 consecutive days measured on day 15 (reference value: 21 +/- 1.28 g); type: organism-based; conditions: in vivo
[6] = tested on: A549/CDDP; experiment: Induction of apoptosis in human A549/CDDP cells at 0.6 to 1.2 uM after 24 hrs by annexin V-FITC/propidium iodide staining-based flow cytometry; type: functional, cell-based
How it was run: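 Cells were seeded at 1 × 10^5/well and treated 24 h with DMSO (1%) or compound. They were then washed in PBS, stained with FITC-Annexin V and propidium iodide, and apoptotic fractions were quantified by flow cytometry.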

[7] = Cytotoxicity against NHBE cells after 72 hrs by MTT assay; type: cell-based; conditions: Homo sapiens
How it was run: (§3)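 Cells (A549, A549/DDP, SPC-A-1, LTEP-G-2, non-tumor bronchial epithelial HBE) were exposed in triplicate to vehicle or compound for 72 h. MTT (5 mg/mL in PBS) was then added for 4 h, formazan was dissolved in DMSO, and absorbance was read at 570 nm. IC50 values were derived from viability.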

[8] = tested on: A549/CDDP; experiment: Decrease in P-gp mRNA level in human A549/CDDP cells at 0.6 to 1.2 uM after 24 hrs by RT-PCR method; type: functional, cell-based
How it was run: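 A549/DDP cells (1 × 10^6) were treated with vehicle or 0.6 or 1.2 µM compound for 24 h. Total RNA was reverse-transcribed with oligo dT primers. ABCB1 transcripts were quantified by real-time RT-PCR relative to GAPDH and expressed as fold of the 0.1% DMSO control. Three independent experiments were run.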

[9] = tested on: A549/CDDP; experiment: Anticancer activity against human A549/CDDP cells xenografted in BALB/c nude mouse assessed as tumor growth inhibition at 20 mg/kg, ip administered daily for 15 consecutive days measured every 3 days; type: functional; conditions: read-out: TGI
How it was run: (§4)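 Both sexes of athymic BALB/c nude mice (4-5 weeks) were inoculated subcutaneously with A549/DDP cells (1 × 10^7/mouse). Once tumors reached 180-200 mm3, mice were randomized (n = 8). They received ip dosing daily for 15 consecutive days, with vehicle PBS/DMSO/cremophor-EL (8:1:1). Tumors were measured by caliper and volume was taken as width2 × length/2. Growth inhibition was taken from tumor weight (w/w).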

[10] = tested on: A549; experiment: Effect on NFkappaB expression in human A549 cells at 2.1 to 4.2 uM after 24 hrs by Western blot method; type: functional, cell-based; how it was run: as §1
[11] = Acute toxicity in ICR mouse assessed as mortality at 200 to 400 mg/kg, ip measured at 4 hr post treatment; type: organism-based; conditions: in vivo; how it was run: as §2
[12] = target: ATP-dependent translocase ABCB1 (Homo sapiens, UniProt P08183); experiment: Inhibition of P-gp in human A549/CDDP cells assessed as accumulation of rhodamine 123 at 0.03 to 1.2 uM by flow cytometry; type: cell-based
How it was run: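 A549/DDP cells were treated with compound (0.03-1.2 µM), with verapamil as the reference P-gp inhibitor. Intracellular rhodamine 123 accumulation was measured by flow cytometry.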

[13] = tested on: A549/CDDP; experiment: Induction of ROS generation in human A549/CDDP cells 0.6 to 1.2 uM after 60 mins by DHE staining-based fluorescence assay in presence of GSH; type: functional, cell-based
[14] = tested on: A549; experiment: Induction of ROS generation in human A549 cells 2.1 to 4.2 uM after 60 mins by DHE staining-based fluorescence assay in presence of GSH; type: functional, cell-based
[15] = target: Thioredoxin reductase (Homo sapiens, UniProt Q16881+Q9NNW7+Q86VQ6); experiment: Inhibition of thioredoxin reductase in human A549 cells by DTNB dye based microplate spectrophotometry; type: cell-based
How it was run: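 A549 or A549/DDP cells were treated with varying compound concentrations for 24 h, then harvested, homogenized and centrifuged. Protein (50 µg) was reacted in triplicate with NADPH and DTNB in TE buffer at 37 °C for 1 h, and TNB was read at 412 nm. Activity was taken from a purified-TrxR standard curve, and IC50 was derived.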

[16] = tested on: A549/CDDP; experiment: Anticancer activity against human A549/CDDP cells xenografted in BALB/c nude mouse assessed as tumor growth inhibition at 40 mg/kg, ip administered daily for 15 consecutive days measured every 3 days; type: functional; conditions: 15 days, read-out: TGI; how it was run: as §4
[17] = target: RAC-alpha serine/threonine-protein kinase (Homo sapiens) (UniProt P31749); experiment: Inhibition of Akt phosphorylation in human A549 cells at 2.1 to 4.2 uM after 24 hrs by Western blot method; type: cell-based; how it was run: as §1
[18] = tested on: A549/CDDP; experiment: Induction of apoptosis in human A549/CDDP cells assessed as increase in cleaved caspase 3 level at 0.6 to 1.2 uM after 24 hrs by Western blot method; type: functional, cell-based; how it was run: as §1
[19] = target: RAC-alpha serine/threonine-protein kinase (Homo sapiens) (UniProt P31749); experiment: Inhibition of Akt phosphorylation in human A549/CDDP cells at 0.6 to 1.2 uM after 24 hrs by Western blot method; type: cell-based; how it was run: as §1
[20] = Antiproliferative activity against human SPC-A1 cells after 72 hrs by MTT assay; type: functional, cell-based; conditions: SPCA1, 72 h; how it was run: as §3
[21] = tested on: A549/CDDP; experiment: Induction of apoptosis in human A549/CDDP cells assessed as increase in Bax to Bcl2 ratio at 0.6 to 1.2 uM after 24 hrs by Western blot method; type: functional, cell-based; how it was run: as §1
[22] = tested on: A549/CDDP; experiment: Induction of ROS generation in human A549/CDDP cells 2.1 to 4.2 uM after 60 mins by DHE staining-based fluorescence assay; type: functional, cell-based
How it was run: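 A549 or A549/DDP cells were treated in triplicate for 60 min with vehicle DMSO (0.1%, v/v) or a range of compound concentrations. Cells were stained with dihydroethidium, and intracellular ROS fluorescence was read on a microplate reader at 300 and 610 nm. Three independent experiments were run.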

RAC-alpha serine/threonine-protein kinase (Homo sapiens), sequence (P31749 whole entry): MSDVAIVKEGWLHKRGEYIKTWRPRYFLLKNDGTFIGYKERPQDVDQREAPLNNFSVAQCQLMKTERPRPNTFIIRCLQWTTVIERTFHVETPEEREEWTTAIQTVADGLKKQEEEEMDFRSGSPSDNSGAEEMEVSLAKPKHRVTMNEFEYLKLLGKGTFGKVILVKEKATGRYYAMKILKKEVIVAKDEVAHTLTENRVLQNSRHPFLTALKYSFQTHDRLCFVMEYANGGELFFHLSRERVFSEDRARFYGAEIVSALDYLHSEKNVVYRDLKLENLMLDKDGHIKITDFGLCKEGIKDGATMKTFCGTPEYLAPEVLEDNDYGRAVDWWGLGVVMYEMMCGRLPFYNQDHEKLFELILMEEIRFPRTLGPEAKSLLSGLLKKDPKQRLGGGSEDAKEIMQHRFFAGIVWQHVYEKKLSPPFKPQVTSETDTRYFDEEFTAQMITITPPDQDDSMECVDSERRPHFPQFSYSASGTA
ATP-dependent translocase ABCB1, sequence (P08183 whole entry): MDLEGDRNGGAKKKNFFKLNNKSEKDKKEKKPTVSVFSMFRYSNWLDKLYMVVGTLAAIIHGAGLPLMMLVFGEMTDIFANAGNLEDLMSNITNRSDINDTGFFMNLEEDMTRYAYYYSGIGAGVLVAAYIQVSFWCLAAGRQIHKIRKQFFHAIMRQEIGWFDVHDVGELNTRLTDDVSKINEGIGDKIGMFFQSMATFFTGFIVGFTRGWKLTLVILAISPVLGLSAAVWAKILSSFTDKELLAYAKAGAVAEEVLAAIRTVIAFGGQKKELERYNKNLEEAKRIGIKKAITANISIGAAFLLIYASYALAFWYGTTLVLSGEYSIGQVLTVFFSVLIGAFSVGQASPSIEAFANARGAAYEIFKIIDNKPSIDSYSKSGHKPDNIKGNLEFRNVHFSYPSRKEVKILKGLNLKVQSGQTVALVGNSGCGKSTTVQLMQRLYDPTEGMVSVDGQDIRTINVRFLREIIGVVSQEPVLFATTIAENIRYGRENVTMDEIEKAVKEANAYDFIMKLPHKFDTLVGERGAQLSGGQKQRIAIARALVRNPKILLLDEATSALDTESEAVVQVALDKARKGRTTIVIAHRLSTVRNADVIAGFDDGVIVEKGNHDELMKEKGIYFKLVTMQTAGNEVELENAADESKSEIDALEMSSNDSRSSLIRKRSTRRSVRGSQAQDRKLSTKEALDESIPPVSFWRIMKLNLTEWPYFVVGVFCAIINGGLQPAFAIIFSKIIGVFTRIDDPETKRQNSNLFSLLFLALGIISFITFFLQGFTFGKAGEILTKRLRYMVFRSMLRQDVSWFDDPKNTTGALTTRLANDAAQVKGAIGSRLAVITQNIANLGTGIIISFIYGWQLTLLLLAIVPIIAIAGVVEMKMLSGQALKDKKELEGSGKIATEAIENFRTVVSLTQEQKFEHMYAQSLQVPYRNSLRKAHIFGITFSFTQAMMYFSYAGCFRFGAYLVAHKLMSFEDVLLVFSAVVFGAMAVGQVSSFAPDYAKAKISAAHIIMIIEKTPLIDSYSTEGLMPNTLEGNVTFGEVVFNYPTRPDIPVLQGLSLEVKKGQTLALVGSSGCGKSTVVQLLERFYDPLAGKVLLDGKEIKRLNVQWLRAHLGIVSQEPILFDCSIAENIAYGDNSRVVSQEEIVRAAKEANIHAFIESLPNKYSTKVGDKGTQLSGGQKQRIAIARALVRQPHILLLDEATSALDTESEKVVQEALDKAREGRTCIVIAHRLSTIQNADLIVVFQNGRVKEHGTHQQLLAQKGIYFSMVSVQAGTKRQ

COc1cc(/C=C/C(=O)/C=C/c2nc(C)c(C)nc2C)ccc1O
Activity [1]: Active
Activity [2]: Active
Activity [3]: Active
survival at 14 day [4]: 0%
Activity [5]: 18.6 g
Activity [6]: Active
IC50 [7]: 21.3 µM
Activity [8]: Active
inhibition in vivo at 20 mg/kg [9]: 36%
Activity [10]: inactive
Activity [11]: Non-Toxic
inhibition (INH) [12]: Active
Activity [13]: inactive
Activity [14]: inactive
IC50 [15]: 1.49 µM
inhibition in vivo at 40 mg/kg [16]: 67%
inhibition [17]: Active
Activity [18]: Active
inhibition [19]: Active
IC50 [20]: 3.12 µM
Activity [21]: Active
Activity [22]: Active

— ChEMBL document CHEMBL4428026, “Discovery of New Monocarbonyl Ligustrazine-Curcumin Hybrids for Intervention of Drug-Sensitive and Drug-Resistant Lung Cancer” (J Med Chem, 2016)
